B1: Osa-1-4 twister ribozyme (parent)
chain: CCGCCUAACACUGCCAAUGCCGGUCCCAAGCCCGGAUAAAAGUGGAGGGGGCGG

Our source for the self-cleavage values is the RNAGym collection of RNA variant scans (doi:10.1002/anie.201605470).

In the data set the parent is B1. The experiment in a line: self-cleavage, relative activity (ratio to wild type); higher = more cleavage; co-transcriptional. The method, boiled down:
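For each read, cleavage status was taken from whether upstream sequence was present. The reads came from an Oryza sativa twister ribozyme of 54 nucleotides, whose DNA template was synthesised with 97 % wild-type base and 1 % of each other base at the 48 positions downstream of the cleavage site. The template was transcribed in vitro at 37 °C for 2 h with co-transcriptional self-cleavage, and the RNA was reverse-transcribed using a template-switching oligonucleotide, PCR-amplified and deep-sequenced. Relative activity is the fraction cleaved normalised to wild type.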
Turning to CCGCCUAACACAGCCAAUGCCGGUCCCAAGGCCGGAUAAAAGUGGAGGGGGCGG [C31G U12A], the self-cleavage amounted to 0.08. In the case of CCGCCUAACACUGCCAAUGCCGGUCCCAAGGCCGGAUAAAAGUAGAGGGGGCGG [C31G G44A] it was 0.08; in that of CCGCCUAACACUGCCAAUGCCGGUCCCAAGGCCGGAUAAAAGUUGAGGGGGCGG [C31G G44U], 0.05; in that of CCGCCUAACACUGCCAAUGCCGGUCCCAAGGCCGGAUAAAAGUCGAGGGGGCGG [C31G G44C], 0.07. Turning to CCGCCUAACACUGCCAAUGCCGCUCCCAAGGCCGGAUAAAAGUGGAGGGGGCGG [C31G G23C], the self-cleavage was 0.11. On to CCGCCUAACACUGCCAAUGCCGAUCCCAAGGCCGGAUAAAAGUGGAGGGGGCGG [C31G G23A], for which the self-cleavage is 0.06. In the case of CCGCCUAACACUGCCAAUGCCGUUCCCAAGGCCGGAUAAAAGUGGAGGGGGCGG [C31G G23U], the self-cleavage worked out at 0.03. In the case of CCGCCUAACACUUCCAAUGCCGGUCCCAAGGCCGGAUAAAAGUGGAGGGGGCGG [C31G G13U] it was 0.04; in that of CCGCCUAACACUCCCAAUGCCGGUCCCAAGGCCGGAUAAAAGUGGAGGGGGCGG [C31G G13C], 0.06. In the case of CCGCCUAACACUACCAAUGCCGGUCCCAAGGCCGGAUAAAAGUGGAGGGGGCGG [C31G G13A] it was 0.06; in that of CCGCCUAACACUGCCAAUGCCGGUCCCAAGGCCGGAUAAAAGUGGAGGGGGGGG [C31G C52G], 0.15. For CCGCCUAACACUGCCAAUGCCGGUCCCAAGGCCGGAUAAAAGUGGAGGGGGAGG [C31G C52A] the value was 0.1. As to CCGCCUAACACUGCCAAUGCCGGUCCCAAGGCCGGAUAAAAGUGGAGGGGGUGG [C31G C52U], the self-cleavage was 0.12.

Regarding CCGCCUAACACUGCCAAUGCCGGUCCCAAGGCCGAAUAAAAGUGGAGGGGGCGG [C31G G35A], the self-cleavage was 0.15. As to CCGCCUAACACUGCCAAUGCCGGUCCCAAGGCCGUAUAAAAGUGGAGGGGGCGG [C31G G35U], the self-cleavage is 0.12.

As for CCGCCUAACACUGCCAAUGCCGGUCCCAAGGCCGCAUAAAAGUGGAGGGGGCGG [C31G G35C], the self-cleavage is 0.04.

Take CCGCCUAACACUGCCAAUGCCGGUCCCAAGACCGGAUAAAAGUGGAGGUGGCGG [C31A G49U]: the self-cleavage came to 0.02.

Regarding CCGCCUAACACUGCCAAUGCCGGUCCCAAGACCGGAUAAAAGUGGAGGAGGCGG [C31A G49A], the self-cleavage is 0.02.

As to CCGCCUAACACUGCCAAUGCCGGUCCCAAGACCGGAUAAAAGUGGAGGCGGCGG [C31A G49C], the self-cleavage came out at 0.01. Take CCGCCUAACACUGCCAAUGCCGGUCCCAAGGCCGGAUAAAAGUGGAGGGGGCGG [C31G]: the self-cleavage was 0.11. For CCGCCUAACACUGCCAAUGCCGGUCCCAAGACCGGAUAAAAGUGGAGUGGGCGG [C31A G48U] the value was 0.01; for CCGCCUAACACUGCCAAUGCCGGUCCCAAGACCGGAUAAAAGUGGAGCGGGCGG [C31A G48C], 0.02.

Regarding CCGCCUAACACUGCCAAUGCCGGUCCCAAGGCCGGAUAAAAAUGGAGGGGGCGG [C31G G42A], the self-cleavage came to 0.1. In the case of CCGCCUAACACUGCCAAUGCCGGUCCCAAGGCCGGAUAAAACUGGAGGGGGCGG [C31G G42C] it was 0.05; in that of CCGCCUAACACUGCCAAUGCCGGUCCCAAGGCCGGAUAAAAUUGGAGGGGGCGG [C31G G42U], 0.02.

Regarding CCGCCUAACACAGCCAAUGCCGGUCCCAAGACCGGAUAAAAGUGGAGGGGGCGG [C31A U12A], the self-cleavage is 0.04. For CCGCCUAACACCGCCAAUGCCGGUCCCAAGACCGGAUAAAAGUGGAGGGGGCGG [C31A U12C], the self-cleavage came to 0.02. In the case of CCGCCUAACACGGCCAAUGCCGGUCCCAAGACCGGAUAAAAGUGGAGGGGGCGG [C31A U12G] it was 0.04; in that of CCGCCUAACACUGCCAAUGCCGGUCCCAAGGCCGGAUAAAAGUGGAGGGGACGG [C31G G51A], 0.08; in that of CCGCCUAACACUGCCAAUGCCGGUCCCAAGGCCGGAUAAAAGUGGAGGGGCCGG [C31G G51C], 0.04.

For the variant CCGCCUAACACUGCCAAUGCCGGUCCCAAGGCCGGAUAAAAGUGGAGGGGUCGG [C31G G51U], the self-cleavage is 0.05. For CCGCCUAACACUGCCAAUGCCGGUCCCAAGGCCGGAUAAAAGUGGAGGGGGCGU [C31G G54U], the self-cleavage stood at 0.19. Take CCGCCUAACACUGCCAAUGCCGGUCCCAAGGCCGGAUAAAAGUGGAGGGGGCGA [C31G G54A]: the self-cleavage is 0.1. CCGCCUAACACUGCCAAUGCCGGUCCCAAGGCCGGAUAAAAGUGGAGGGGGCGC [C31G G54C]: the self-cleavage was determined as 0.07. In the case of CCGCCUAACACUGCCAAUGCCGGUCCCAAGGUCGGAUAAAAGUGGAGGGGGCGG [C31G C32U], the self-cleavage amounted to 0.04.

For CCGCCUAACACUGCCAAUGCCGGUCCCAAGGGCGGAUAAAAGUGGAGGGGGCGG [C31G C32G], the self-cleavage is 0.1.

As for CCGCCUAACACUGCCAAUGCCGGUCCCAAGGACGGAUAAAAGUGGAGGGGGCGG [C31G C32A], the self-cleavage was found to be 0.02.

With CCGCCUAACACUGCCAAUGCCGGUCCCAAGACCGGAUAAAAGUGGAGGGGGCAG [C31A G53A], the self-cleavage worked out at 0.04. For CCGCCUAACACUGCCAAUGCCGGUCCCAAGACCGGAUAAAAGUGGAGGGGGCUG [C31A G53U] the value was 0.03; for CCGCCUAACACUGCCAAUGCCGGUCCCAAGACCGGAUAAAAGUGGAGGGGGCCG [C31A G53C], 0.01; for CCGCCUAACACUGCCAAUGCCGGUCCCAAUGCCGGAUAAAAGUGGAGGGGGCGG [C31G G30U], 0.04. Consider CCGCCUAACACUGCCAAUGCCGGUCCCAAAGCCGGAUAAAAGUGGAGGGGGCGG [C31G G30A], for which the self-cleavage came out at 0.04. With CCGCCUAACACUGCCAAUGCCGGUCCCAACGCCGGAUAAAAGUGGAGGGGGCGG [C31G G30C], the self-cleavage stood at 0.03. In the case of CCGCCUAACACUGCCAAUGCCGGUCCCAAGGCCGGAUAAAAGUGGAGUGGGCGG [C31G G48U] it was 0.02; in that of CCGCCUAACACUGCCAAUGCCGGUCCCAAGGCCGGAUAAAAGUGGAGCGGGCGG [C31G G48C], 0.03; in that of CCGCCUAACACUGCCAAUGCCGGUCCCAAGGCCGGAUAAAAGUGGAGAGGGCGG [C31G G48A], 0.03. Regarding CCGCCUAACACUGCCAAUGCCGGUCCCAAGACCGGAUAAAAGUGGAGGGGACGG [C31A G51A], the self-cleavage amounted to 0.04. In the case of CCGCCUAACACUGCCAAUGCCGGUCCCAAGACCGGAUAAAAGUGGAGGGGCCGG [C31A G51C] it was 0.02.

Take CCGCCUAACACUGCCAAUGCCGGUCCCAAGACCGGAUAAAAGUGGAGGGGUCGG [C31A G51U]: the self-cleavage turned out to be 0.04.
